Measured values from ChEMBL document CHEMBL1154061, “Synthesis and in vitro antibacterial activity of 7-(4-alkoxyimino-3-amino-3-methylpiperidin-1-yl)fluoroquinolone derivatives” (Eur J Med Chem, 2009).
≈ marks a conversion by molar mass, not a printed value.

Tests used:
[1] = tested on: Streptococcus pneumoniae; assay: Antibacterial activity against Streptococcus pneumoniae 97100 after 18 to 24 hrs by twofold serial dilution method; type: functional
Summary of the method: (§1)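 Agar media, standard twofold serial dilution (NCCLS M100-S11 basis). Plates incubated at 35 °C for 18–24 h. MIC taken as the lowest compound concentration giving complete inhibition of visible bacterial growth.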

[2] = tested on: Shigella sonnei; assay: Antibacterial activity against Shigella sonnei 51592 after 18 to 24 hrs by twofold serial dilution method; type: functional; summary of the method: as §1
[3] = tested on: Escherichia coli; assay: Antibacterial activity against Escherichia coli 26 after 18 to 24 hrs by twofold serial dilution method; type: functional; summary of the method: as §1
[4] = tested on: Enterobacter cloacae; assay: Antibacterial activity against Enterobacter cloacae 45301 after 18 to 24 hrs by twofold serial dilution method; type: functional; summary of the method: as §1
[5] = tested on: Klebsiella pneumoniae; assay: Antibacterial activity against Klebsiella pneumoniae 7 after 18 to 24 hrs by twofold serial dilution method; type: functional; summary of the method: as §1
[6] = tested on: Pseudomonas aeruginosa; assay: Antibacterial activity against Pseudomonas aeruginosa 17 after 18 to 24 hrs by twofold serial dilution method; type: functional; summary of the method: as §1
[7] = tested on: Streptococcus pyogenes; assay: Antibacterial activity against Streptococcus pyogenes 9619 after 18 to 24 hrs by twofold serial dilution method; type: functional; summary of the method: as §1
[8] = tested on: Enterococcus faecalis; assay: Antibacterial activity against Enterococcus faecalis ATCC 29212 after 18 to 24 hrs by twofold serial dilution method; type: functional; summary of the method: as §1
[9] = tested on: Staphylococcus aureus; assay: Antibacterial activity against Staphylococcus aureus ATCC 29213 after 18 to 24 hrs by twofold serial dilution method; type: functional; summary of the method: as §1
[10] = Cytotoxicity against african green monkey Vero cells assessed as cell viability after 72 hrs by MTT assay; type: cell-based; conditions: chlorocebus sabaeus
[11] = tested on: Staphylococcus aureus; assay: Antibacterial activity against methicillin-resistant Staphylococcus aureus 05-3 after 18 to 24 hrs by twofold serial dilution method; type: functional
Summary of the method: (§2)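 Agar twofold serial dilution MIC. Plates incubated at 35 °C for 18–24 h. MIC taken as the lowest compound concentration giving complete inhibition of visible bacterial growth.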

[12] = tested on: Staphylococcus epidermidis; assay: Antibacterial activity against methicillin-resistant Staphylococcus epidermidis 05-1 after 18 to 24 hrs by twofold serial dilution method; type: functional; summary of the method: as §2
[13] = tested on: Staphylococcus epidermidis; assay: Antibacterial activity against Staphylococcus epidermidis ATCC 12228 after 18 to 24 hrs by twofold serial dilution method; type: functional; summary of the method: as §1

| SMILES | MIC [1] | MIC [2] | MIC [3] | MIC [4] | MIC [5] | MIC [6] | MIC [7] | MIC [8] | MIC [9] | CC50 at 72 h [10] | MIC [11] | MIC [12] | MIC [13] |
| --- | --- | --- | --- | --- | --- | --- | --- | --- | --- | --- | --- | --- | --- |
| CCO/N=C1/CCN(c2nc3c(cc2F)c(=O)c(C(=O)O)cn3-c2ccc(F)cc2F)CC1(C)N (centres undefined) | 16 µg/mL (≈ 32.7 µM) | 16 µg/mL (≈ 32.7 µM) | 8 µg/mL (≈ 16.3 µM) | 16 µg/mL (≈ 32.7 µM) | 8 µg/mL (≈ 16.3 µM) | 64 µg/mL (≈ 131 µM) | 128 µg/mL (≈ 262 µM) | 4 µg/mL (≈ 8.17 µM) | 1 µg/mL (≈ 2.04 µM) | 31.4 µM | 128 µg/mL (≈ 262 µM) | > 128 µg/mL | 1 µg/mL (≈ 2.04 µM) |
| CO/N=C1/CCN(c2c(F)cc3c(=O)c(C(=O)O)cn(CCF)c3c2F)CC1(C)N (centres undefined) | 16 µg/mL (≈ 37.5 µM) | 8 µg/mL (≈ 18.8 µM) | 4 µg/mL (≈ 9.38 µM) | 8 µg/mL (≈ 18.8 µM) | 4 µg/mL (≈ 9.38 µM) | 32 µg/mL (≈ 75 µM) | 16 µg/mL (≈ 37.5 µM) | 8 µg/mL (≈ 18.8 µM) | 1 µg/mL (≈ 2.35 µM) | 626 µM | > 128 µg/mL | > 128 µg/mL | 1 µg/mL (≈ 2.35 µM) |
| CCO/N=C1/CCN(c2c(F)cc3c(=O)c(C(=O)O)cn(CCF)c3c2F)CC1(C)N (centres undefined) | 16 µg/mL (≈ 36.3 µM) | 16 µg/mL (≈ 36.3 µM) | 8 µg/mL (≈ 18.2 µM) | 16 µg/mL (≈ 36.3 µM) | 4 µg/mL (≈ 9.08 µM) | 128 µg/mL (≈ 291 µM) | 32 µg/mL (≈ 72.7 µM) | 16 µg/mL (≈ 36.3 µM) | 2 µg/mL (≈ 4.54 µM) | 243 µM | > 128 µg/mL | > 128 µg/mL | 2 µg/mL (≈ 4.54 µM) |
| C[C@H]1COc2c(N3CCN(C)CC3)c(F)cc3c(=O)c(C(=O)O)cn1c23.C[C@H]1COc2c(N3CCN(C)CC3)c(F)cc3c(=O)c(C(=O)O)cn1c23.O [LEVOFLOXACIN] |  | 1 µg/mL |  | 0.125 µg/mL |  | 0.5 µg/mL | 4 µg/mL | 1 µg/mL | 0.25 µg/mL | > 1000 µM | 32 µg/mL | 32 µg/mL | 0.5 µg/mL |
| CO/N=C1\CN(c2nc3c(cc2F)c(=O)c(C(=O)O)cn3C2CC2)CC1CN (centres undefined) [GEMIFLOXACIN] | 2 µg/mL (≈ 5.14 µM) | 0.06 µg/mL (≈ 0.154 µM) | 0.06 µg/mL (≈ 0.154 µM) | 0.06 µg/mL (≈ 0.154 µM) | 0.5 µg/mL (≈ 1.28 µM) | 0.125 µg/mL (≈ 0.321 µM) | 2 µg/mL (≈ 5.14 µM) | 0.06 µg/mL (≈ 0.154 µM) | < 0.03 µg/mL |  | 4 µg/mL (≈ 10.3 µM) | 2 µg/mL (≈ 5.14 µM) | < 0.03 µg/mL |
| CO/N=C1/CCN(c2nc3c(cc2F)c(=O)c(C(=O)O)cn3-c2ccc(F)cc2F)CC1(C)N (centres undefined) | 8 µg/mL (≈ 16.8 µM) | 8 µg/mL (≈ 16.8 µM) | 8 µg/mL (≈ 16.8 µM) | 16 µg/mL (≈ 33.7 µM) | 8 µg/mL (≈ 16.8 µM) | 32 µg/mL (≈ 67.3 µM) | > 128 µg/mL | 8 µg/mL (≈ 16.8 µM) | 1 µg/mL (≈ 2.1 µM) | 259 µM | > 128 µg/mL | > 128 µg/mL | 2 µg/mL (≈ 4.21 µM) |
